Data set [1] concerns the target T1, Putative uncharacterized protein pk7 (Plasmodium falciparum, UniProt O96214).
T1 sequence (O96214 whole entry): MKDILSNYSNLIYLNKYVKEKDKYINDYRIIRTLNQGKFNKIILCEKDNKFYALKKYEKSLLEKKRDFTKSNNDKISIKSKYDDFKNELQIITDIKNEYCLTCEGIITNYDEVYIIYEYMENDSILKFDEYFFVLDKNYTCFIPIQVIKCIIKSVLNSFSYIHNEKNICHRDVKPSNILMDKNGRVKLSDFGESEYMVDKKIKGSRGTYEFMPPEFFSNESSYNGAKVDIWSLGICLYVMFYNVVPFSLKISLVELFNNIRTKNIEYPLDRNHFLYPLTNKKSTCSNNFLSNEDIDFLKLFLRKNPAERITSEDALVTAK
Put plainly: (§1) Inhibition of Plasmodium falciparum PK7.

Data set [2] has as its target T2, Putative uncharacterized protein pk7 (Plasmodium falciparum) (UniProt O96214).
T2 sequence (whole entry): T1 sequence (O96214 whole entry)
The description is as §1.

For data set [3], the system named is Plasmodium falciparum. Put plainly: Antimalarial activity against chloroquine-sensitive Plasmodium falciparum 3D7 by [3H]hypoxanthine uptake. The class given is functional, organism-based. The method in brief: (§2)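 P. falciparum blood-stage growth measured by ³H-hypoxanthine incorporation, with chloroquine as the reference standard. Strains: 3D7, a drug-sensitive laboratory clone of the NF54 isolate, and K1 (Thailand), which is resistant to chloroquine, pyrimethamine and cycloguanil. Values are IC50 in μM.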

Data set [4] can be described thus: Selectivity index, ratio of IC50 for human KB cells to IC50 for Plasmodium falciparum 3D7. The settings on record: read-out: Ratio IC50. The format is toxicity, cell-based. The gist of the method:
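Ratio of the human KB cell cytotoxicity IC50 to the P. falciparum 3D7 IC50. 3D7 is a drug-sensitive laboratory clone of the NF54 isolate. Parasite IC50 (μM) came from a 3H-hypoxanthine incorporation assay run with chloroquine as the standard.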

The test system of data set [5] is Plasmodium falciparum. In words: Antimalarial activity against multidrug-resistant Plasmodium falciparum K1 by [3H]hypoxanthine uptake. The class given is functional, organism-based. The gist of the method: as §2
The test system of the next data set is KB. In words: Cytotoxicity against human KB cells. The class given is cell-based.

Calls of active or inactive are those of the source. The calls are words filed in the database; no cut-off is given here.

For the compound `CN(Cc1ccc(F)cc1)c1ccc2ncc(-c3ccc(CNCO)cc3)n2n1`, the IC50 (in general, the midpoint of a concentration-inhibition curve) in data set [1] was 34 µM.

Compound `N#Cc1ccc(-c2cnc3ccc(NC4CCCNC4)nn23)cc1` (racemic) gave a half-inhibitory concentration (IC50) in data set [1] of 2.1 µM.

In data set [1], `CC(C)[C@@H](CO)Nc1ccc2ncc(-c3ccc(CC(=O)O)cc3)n2n1` returned a half-maximal inhibitory concentration (IC50) of 111 µM.

On to `c1cncc(CNc2ccc3ncc(-c4ccncc4)n3n2)c1`, for which half-maximal inhibition in data set [1] (IC50) required 7.9 µM.

In the case of `CC(C)[C@@H](CO)Nc1ccc2ncc(-c3ccc(CO)cc3)n2n1`, the IC50 in data set [1] was found to be 7.4 µM.

Consider `CC(C)[C@H](N)c1cccc(N2CCOCC2)c1`, for which 43 µM corresponded to half-maximal inhibition in data set [1] (IC50).

For `CC(C)[C@@H](N)c1cccc(N2CCOCC2)c1`, in data set [2], the outcome was inactive.

In the case of `COCCNc1ccc2ncc(-c3ccc(C#N)cc3)n2n1`, the 50% inhibitory concentration (IC50) in data set [1] amounted to 1.4 µM.

In the case of `N#Cc1ccc(-c2cnc3ccc(N[C@H]4CC[C@H](O)CC4)nn23)cc1`, the IC50 in the data set with Plasmodium falciparum [3] came out at 1.03 µM; in data set [1], 0.13 µM; with Plasmodium falciparum [5] it was 2.65 µM; in the data set with KB, 24 µM. The selectivity ratio in data set [4] is 23.3.

As for `N#Cc1ccc(-c2cnc3ccc(NCc4ccc(N5CCOCC5)cc4)nn23)cc1`, in data set [1], the concentration for half-maximal inhibition (IC50) worked out at 8 µM.

`CN(Cc1ccc(F)cc1)c1ccc2ncc(-c3ccc(C(N)=O)cc3)n2n1` gave an IC50 in data set [1] of 1.1 µM.

In data set [1], `C[C@@H](N)c1cccc(N2CCOCC2)c1` yielded a half-maximal inhibitory concentration (IC50) of 4.8 µM.

In turn, `CCN(CC)CCCC(C)Nc1ccnc2cc(Cl)ccc12` (stereo not given) [CHLOROQUINE] showed an IC50 in the data set on KB of 97.5 µM.

`CC(C)[C@@H](CO)Nc1ccc2ncc(-c3ccc(CN)cc3)n2n1` showed an IC50 in data set [1] of 104 µM.

On to `CN(Cc1ccc(F)cc1)c1ccc2ncc(-c3ccc(C#N)cc3)n2n1`, for which the IC50 in data set [1] worked out at 1.07 µM.

In the case of `N#Cc1ccc(-c2cnc3ccc(N[C@H]4CCC[C@H](O)C4)nn23)cc1` (racemic), the IC50 in data set [1] is 0.26 µM.

Compound `CN(Cc1cccnc1)c1ccc2ncc(-c3ccc(C#N)cc3)n2n1` had an IC50 in data set [1] of 1.26 µM.

For `CN(Cc1ccc(F)cc1)c1ccc2ncc(-c3ccc(CO)cc3)n2n1`, the IC50 in data set [1] came to 21 µM.

As for `CN(Cc1ccc(F)cc1)c1ccc2ncc(-c3ccc(CN4CCC(O)CC4)cc3)n2n1`, the midpoint of inhibition in data set [1], the IC50, lay at 103 µM.

`COc1ccc(-c2cnc3ccc(NCc4cccnc4)nn23)cc1`: in data set [1], the midpoint of inhibition, the IC50, lay at 11.6 µM.

With `N#Cc1ccc(-c2cnc3ccc(NCC4CCCO4)nn23)cc1` (stereo not given), in data set [1], half-maximal inhibition (IC50) required 0.75 µM.

In data set [1], `N#Cc1ccc(-c2cnc3ccc(N[C@H]4CCCC[C@@H]4O)nn23)cc1` (racemic) came in with an IC50 of 0.22 µM.

Compound `CC(C)[C@@H](CO)Nc1ccc2ncc(-c3ccc(N)cc3)n2n1` displayed an IC50 in data set [1] of 34 µM.

For `CC(C)[C@@H](CO)Nc1ccc2ncc(-c3ccc(C#N)cc3)n2n1`, the half-maximal inhibitory concentration (IC50) stood at 2.6 µM in the data set on Plasmodium falciparum [3], 0.28 µM in data set [1], 6.86 µM in the data set with Plasmodium falciparum [5] and 52.2 µM in the data set with KB. Also, the selectivity ratio in data set [4] was 20.1.

Take `N#Cc1ccc(-c2cnc3ccc(NCCO)nn23)cc1`: inhibition in data set [1] was half-maximal at 1 µM (IC50).

Turning to `N#Cc1ccc(-c2cnc3ccc(NCC4CC4)nn23)cc1`, the IC50 is 7.15 µM with Plasmodium falciparum [3], 0.58 µM in data set [1], 12.7 µM with Plasmodium falciparum [5] and 21.2 µM with KB. The selectivity ratio in data set [4] came to 2.96.

With `CN(Cc1ccc(F)cc1)c1ccc2ncc(-c3ccc(N)cc3)n2n1`, in data set [1], the half-inhibitory concentration (IC50) came out at 42 µM.

In data set [1], `N#Cc1ccc(-c2cnc3ccc(NCc4cccnc4)nn23)cc1` yielded a half-inhibitory concentration (IC50) of 0.81 µM.

`CC(C)[C@@H](CO)Nc1ccc2ncc(-c3ccc(CC#N)cc3)n2n1` registered an IC50 in data set [1] of 25 µM.

With `CC(C)[C@@H](CO)Nc1ccc2ncc(-c3ccc(C(N)=O)cc3)n2n1`, the half-maximal inhibitory concentration (IC50) stood at 2.46 µM with Plasmodium falciparum [3], 0.77 µM in data set [1], 3.89 µM in the data set on Plasmodium falciparum [5] and 13 µM in the data set with KB. For the same compound, the selectivity ratio in data set [4] came to 5.27.

With `N#Cc1ccc(-c2cnc3ccc(NC4CCCCC4)nn23)cc1`, the midpoint of inhibition in data set [1], the IC50, lay at 0.34 µM.

The compound `CN(Cc1ccc(F)cc1)c1ccc2ncc(-c3ccc(Cn4ccnc4)cc3)n2n1` registered an IC50 in data set [1] of 56 µM.

For the compound `C[C@@H](CO)Nc1ccc2ncc(-c3ccc(C#N)cc3)n2n1`, the IC50 in the data set on Plasmodium falciparum [3] was 5.26 µM; in data set [1] it was 0.44 µM; in the data set on Plasmodium falciparum [5], 9.93 µM; in the data set on KB it was 21.2 µM. Also, the selectivity ratio in data set [4] is 4.03.

Compound `C[C@H](CO)Nc1ccc2ncc(-c3ccc(C#N)cc3)n2n1` registered an IC50 in data set [1] of 1 µM.

Turning to `COC[C@H](C)Nc1ccc2ncc(-c3ccc(C#N)cc3)n2n1`, the IC50 in the data set on Plasmodium falciparum [3] amounted to 6.06 µM; in data set [1], 0.82 µM; in the data set with Plasmodium falciparum [5] it was 10.5 µM; in the data set with KB, 25.8 µM. Besides, the selectivity ratio in data set [4] is 4.25.

Turning to `C[C@H](N)c1cccc(N2CCOCC2)c1`, half-maximal inhibition in data set [1] (IC50) required 25 µM.

(Values after ChEMBL document CHEMBL1141703, “Synthesis and in vitro evaluation of imidazopyridazines as novel inhibitors of the malarial kinase PfPK7” (Bioorg Med Chem Lett, 2008).)
